Experimental data as given in paper PMC10262665 (Science (New York, N.Y.), 2023).
One block for each molecule: values may come before it.

Columns and labels:
[1] = target: glucose-6-phosphate isomerase (GPI) (Homo sapiens, UniProt P06744); test: MIDAS protein-metabolite interaction screen; assay type: binding; details: significant PMI Q < 0.01
How it was run: (§1)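 Purified protein is separated from a defined metabolite library by a semipermeable dialysis membrane that passes metabolites but not protein, then incubated to relative equilibrium. Protein is denatured and removed. Metabolites in both chambers are quantified by flow injection analysis–MS, with methods optimized for each pool. The between-chamber fold change is normalized and corrected for nonspecific interactions.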

[2] = target: PGAM1 (Homo sapiens, UniProt P18669); test: MIDAS protein-metabolite interaction screen; assay type: binding; details: significant PMI Q < 0.01
PGAM1, sequence (P18669 whole entry): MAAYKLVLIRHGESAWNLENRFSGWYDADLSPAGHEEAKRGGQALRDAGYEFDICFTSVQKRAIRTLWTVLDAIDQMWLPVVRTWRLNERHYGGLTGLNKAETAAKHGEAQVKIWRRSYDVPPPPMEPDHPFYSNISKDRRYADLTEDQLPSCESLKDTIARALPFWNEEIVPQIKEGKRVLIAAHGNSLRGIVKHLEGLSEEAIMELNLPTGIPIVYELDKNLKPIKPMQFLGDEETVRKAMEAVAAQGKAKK
How it was run: as §1

[3] = target: T1, PGAM2 (Homo sapiens, UniProt P15259); test: MIDAS protein-metabolite interaction screen; assay type: binding; details: significant PMI Q < 0.01
T1 sequence (P15259 1-253): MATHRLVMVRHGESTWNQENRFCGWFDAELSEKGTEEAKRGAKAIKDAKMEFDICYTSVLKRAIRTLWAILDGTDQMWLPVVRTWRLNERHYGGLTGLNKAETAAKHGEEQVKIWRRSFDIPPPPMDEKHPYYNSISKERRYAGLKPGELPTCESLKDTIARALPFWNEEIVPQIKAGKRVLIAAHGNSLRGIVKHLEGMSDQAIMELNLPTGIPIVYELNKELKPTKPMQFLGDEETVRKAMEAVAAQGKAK
How it was run: as §1

[4] = target: GAPDH (Homo sapiens, UniProt P04406); test: MIDAS protein-metabolite interaction screen; assay type: binding; details: significant PMI Q < 0.01
GAPDH, sequence (P04406 whole entry): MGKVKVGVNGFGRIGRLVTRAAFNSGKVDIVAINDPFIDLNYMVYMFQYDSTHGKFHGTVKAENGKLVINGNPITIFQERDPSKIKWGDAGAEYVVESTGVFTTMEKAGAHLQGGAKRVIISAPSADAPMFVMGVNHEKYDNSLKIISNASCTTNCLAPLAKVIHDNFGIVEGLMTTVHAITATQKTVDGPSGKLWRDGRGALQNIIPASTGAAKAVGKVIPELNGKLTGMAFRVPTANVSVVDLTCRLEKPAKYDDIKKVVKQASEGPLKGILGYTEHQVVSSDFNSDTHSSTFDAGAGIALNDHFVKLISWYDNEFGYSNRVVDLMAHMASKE

[5] = target: PKM2 (Homo sapiens, UniProt P14618); test: MIDAS protein-metabolite interaction screen; assay type: binding; details: significant PMI Q < 0.01
PKM2, sequence (P14618 whole entry): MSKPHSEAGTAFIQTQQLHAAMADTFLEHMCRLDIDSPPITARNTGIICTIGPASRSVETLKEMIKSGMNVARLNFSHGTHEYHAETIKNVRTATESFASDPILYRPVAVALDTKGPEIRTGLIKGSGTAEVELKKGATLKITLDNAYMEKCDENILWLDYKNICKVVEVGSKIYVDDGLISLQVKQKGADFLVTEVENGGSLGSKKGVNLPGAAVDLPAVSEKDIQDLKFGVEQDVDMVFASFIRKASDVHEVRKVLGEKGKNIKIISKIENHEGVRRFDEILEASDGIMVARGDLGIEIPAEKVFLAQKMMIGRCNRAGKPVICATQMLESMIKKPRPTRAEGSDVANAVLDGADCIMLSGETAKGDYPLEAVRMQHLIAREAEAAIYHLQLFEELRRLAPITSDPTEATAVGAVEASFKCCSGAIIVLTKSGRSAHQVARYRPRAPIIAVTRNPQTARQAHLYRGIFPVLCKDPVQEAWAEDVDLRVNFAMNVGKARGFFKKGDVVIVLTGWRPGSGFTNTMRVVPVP
How it was run: as §1

[6] = target: T2, LDHA (Homo sapiens, UniProt P00338); test: LDH enzyme activity assay; assay type: biochemical; details: in vitro
How it was run: (§2)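 LDH isoform activity measured in vitro with test metabolites (adenosine nucleotides, CoA and acyl-CoAs) over a concentration range. IC50 is derived from the inhibition curves. Mode of inhibition is assessed against NAD and lactate.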

[7] = target: T3, LDHB (Homo sapiens, UniProt P07195); test: LDH enzyme activity assay; assay type: biochemical; details: in vitro
T3 sequence (P07195 whole entry): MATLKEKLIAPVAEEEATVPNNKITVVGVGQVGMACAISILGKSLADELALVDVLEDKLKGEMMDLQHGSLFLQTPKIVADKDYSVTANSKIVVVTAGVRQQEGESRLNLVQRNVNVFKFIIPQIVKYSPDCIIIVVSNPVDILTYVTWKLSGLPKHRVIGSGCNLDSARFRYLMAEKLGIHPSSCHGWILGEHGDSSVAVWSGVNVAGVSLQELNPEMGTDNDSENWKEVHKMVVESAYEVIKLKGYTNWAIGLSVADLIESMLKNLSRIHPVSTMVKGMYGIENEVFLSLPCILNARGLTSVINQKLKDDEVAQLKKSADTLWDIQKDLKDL
How it was run: as §2

[8] = target: T4, phosphofructokinase (PFKP) (Homo sapiens, UniProt Q01813); test: MIDAS protein-metabolite interaction screen; assay type: binding; details: significant PMI Q < 0.01
T4 sequence (Q01813 1-784): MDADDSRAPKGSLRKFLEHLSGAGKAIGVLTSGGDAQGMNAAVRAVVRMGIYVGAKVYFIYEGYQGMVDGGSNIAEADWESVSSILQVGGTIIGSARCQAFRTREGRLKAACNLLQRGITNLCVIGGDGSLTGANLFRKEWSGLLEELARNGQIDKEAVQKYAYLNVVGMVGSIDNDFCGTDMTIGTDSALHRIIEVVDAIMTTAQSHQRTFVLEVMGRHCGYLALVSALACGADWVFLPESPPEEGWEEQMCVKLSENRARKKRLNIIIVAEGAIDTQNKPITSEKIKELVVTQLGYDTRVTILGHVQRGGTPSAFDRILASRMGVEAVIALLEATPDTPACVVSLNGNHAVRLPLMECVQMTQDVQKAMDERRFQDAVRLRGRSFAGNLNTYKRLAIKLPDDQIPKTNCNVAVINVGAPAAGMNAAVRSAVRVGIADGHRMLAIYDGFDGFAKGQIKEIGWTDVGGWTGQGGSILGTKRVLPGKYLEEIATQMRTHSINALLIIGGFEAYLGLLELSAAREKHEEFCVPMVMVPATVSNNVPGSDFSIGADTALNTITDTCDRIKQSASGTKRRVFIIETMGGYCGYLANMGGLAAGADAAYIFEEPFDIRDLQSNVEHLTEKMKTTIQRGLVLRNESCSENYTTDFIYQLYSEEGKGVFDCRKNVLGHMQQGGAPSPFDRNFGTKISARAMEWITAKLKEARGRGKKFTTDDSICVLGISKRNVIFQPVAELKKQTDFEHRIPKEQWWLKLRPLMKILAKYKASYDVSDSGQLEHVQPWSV
How it was run: as §1

[9] = target: T2, LDHA; test: MIDAS protein-metabolite interaction screen; assay type: binding; details: significant PMI Q < 0.01
How it was run: as §1

[10] = target: T3, LDHB; test: MIDAS protein-metabolite interaction screen; assay type: binding; details: significant PMI Q < 0.01
How it was run: as §1

[11] = target: T5, Sestrin2 (Homo sapiens, UniProt P58004); test: MIDAS protein-metabolite interaction screen; assay type: binding; details: significant PMI Q < 0.01
T5 sequence (P58004 1-480): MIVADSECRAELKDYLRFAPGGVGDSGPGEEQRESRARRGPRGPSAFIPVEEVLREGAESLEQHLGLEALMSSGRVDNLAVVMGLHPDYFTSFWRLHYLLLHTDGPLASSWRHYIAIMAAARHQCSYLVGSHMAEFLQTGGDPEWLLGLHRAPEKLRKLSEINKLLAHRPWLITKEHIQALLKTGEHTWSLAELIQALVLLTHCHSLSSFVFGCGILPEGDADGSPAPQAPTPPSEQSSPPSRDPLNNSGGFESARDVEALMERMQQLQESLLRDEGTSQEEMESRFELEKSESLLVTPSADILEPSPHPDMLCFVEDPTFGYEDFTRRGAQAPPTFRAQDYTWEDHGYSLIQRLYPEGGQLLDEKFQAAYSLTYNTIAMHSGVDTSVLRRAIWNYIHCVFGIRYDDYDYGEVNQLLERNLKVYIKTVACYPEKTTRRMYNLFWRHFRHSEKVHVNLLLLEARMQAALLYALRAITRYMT
How it was run: as §1

[12] = target: T6, CASTOR1 (Homo sapiens, UniProt Q8WTX7); test: MIDAS; assay type: binding; details: significant PMI Q < 0.01
T6 sequence (Q8WTX7 1-329): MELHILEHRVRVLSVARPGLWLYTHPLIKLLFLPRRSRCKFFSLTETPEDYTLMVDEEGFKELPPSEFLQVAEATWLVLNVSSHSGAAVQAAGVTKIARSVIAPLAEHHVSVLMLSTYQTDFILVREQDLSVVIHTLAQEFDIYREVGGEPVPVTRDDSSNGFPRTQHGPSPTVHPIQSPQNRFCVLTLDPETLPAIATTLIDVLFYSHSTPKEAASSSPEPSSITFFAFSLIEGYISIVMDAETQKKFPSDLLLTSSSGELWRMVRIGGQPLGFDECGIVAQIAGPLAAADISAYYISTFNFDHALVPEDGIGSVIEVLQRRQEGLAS
How it was run: as §1

[13] = test system: H9c2 rat cardiomyoblasts; test: 13C-glucose metabolic tracing into lactate; assay type: cell-based; details: for labeling of lactate from 13C-glucose: BSA-conjugated palmitate vs BSA
[14] = test system: H9c2 rat cardiomyoblasts; test: 13C-lactate metabolic tracing into pyruvate; assay type: cell-based
[15] = target: T7, fumarase (Homo sapiens, UniProt P07954); test: Differential scanning fluorimetry; assay type: binding; details: read-out: apparent dissociation constant (Kd app); DSF, fumarase
T7 sequence (P07954 45-510): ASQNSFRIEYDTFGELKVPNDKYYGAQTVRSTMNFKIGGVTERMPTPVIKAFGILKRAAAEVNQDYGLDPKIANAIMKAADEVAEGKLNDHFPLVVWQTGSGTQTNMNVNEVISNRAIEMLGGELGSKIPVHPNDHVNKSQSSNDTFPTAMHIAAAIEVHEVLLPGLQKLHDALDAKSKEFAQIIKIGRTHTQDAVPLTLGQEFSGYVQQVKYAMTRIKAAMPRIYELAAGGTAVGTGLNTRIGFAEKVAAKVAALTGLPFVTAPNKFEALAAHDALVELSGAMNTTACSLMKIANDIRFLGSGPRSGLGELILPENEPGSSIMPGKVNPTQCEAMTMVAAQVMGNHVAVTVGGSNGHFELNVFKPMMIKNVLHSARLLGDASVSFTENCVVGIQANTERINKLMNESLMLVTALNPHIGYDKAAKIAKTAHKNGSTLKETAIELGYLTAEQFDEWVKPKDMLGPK

[16] = dimethylated fatty acid analogs

MIDAS protein-metabolite interaction [1]: interacted
Compound: O=C[C@H](O)[C@@H](O)[C@H](O)[C@H](O)COP(=O)(O)O [glucose-6-phosphate]

MIDAS protein-metabolite interaction [2]: interacted | MIDAS protein-metabolite interaction [3]: interacted
Compound: C=C(OP(=O)(O)O)C(=O)O [PEP, phosphoenolpyruvate]

MIDAS protein-metabolite interaction [4]: interacted | MIDAS protein-metabolite interaction [2]: interacted | MIDAS protein-metabolite interaction [3]: interacted
Compound: O=C(O)C(COP(=O)(O)O)OP(=O)(O)O (stereo not drawn) [2,3-BPG, 2,3-bisphosphoglycerate]

MIDAS protein-metabolite interaction [5]: interacted
Compound: Nc1nc2c(ncn2[C@@H]2O[C@H](COP(=O)(O)OP(=O)(O)O)[C@@H](O)[C@H]2O)c(=O)[nH]1 [GDP, guanosine diphosphate]

Compound: Nc1ncnc2c1ncn2[C@@H]1O[C@H](COP(=O)(O)O)[C@@H](O)[C@H]1O [AMP, adenosine monophosphate]
inhibition of LDHA enzyme activity [6]: only at supraphysiological concentrations | inhibition of LDHB enzyme activity [7]: only at supraphysiological concentrations

MIDAS protein-metabolite interaction [8]: interacted
Compound: O=C(COP(=O)(O)O)[C@@H](O)[C@H](O)[C@H](O)COP(=O)(O)O [fructose 1,6-bisphosphate]

MIDAS protein-metabolite interaction [5]: interacted
Compound: CN1c2c(nc(N)[nH]c2=O)NCC1CNc1ccc(C(=O)N[C@@H](CCC(=O)O)C(=O)O)cc1 (stereo partly drawn) [5-MTHF, 5-methyltetrahydrofolate]

Compound: Nc1ncnc2c1ncn2[C@@H]1O[C@H](COP(=O)(O)OP(=O)(O)O)[C@@H](O)[C@H]1O [ADP, adenosine diphosphate]
inhibition of LDHA enzyme activity [6]: only at supraphysiological concentrations | inhibition of LDHB enzyme activity [7]: only at supraphysiological concentrations

MIDAS protein-metabolite interaction [4]: interacted | MIDAS protein-metabolite interaction [9]: interactions | MIDAS protein-metabolite interaction [10]: interactions
Compound: NC(=O)c1ccc[n+]([C@@H]2O[C@H](COP(=O)([O-])OP(=O)(O)OC[C@H]3O[C@@H](n4cnc5c(N)ncnc54)[C@H](O)[C@@H]3O)[C@@H](O)[C@H]2O)c1 [NAD, nicotinamide adenine dinucleotide]

MIDAS protein-metabolite interaction [2]: interacted | MIDAS protein-metabolite interaction [3]: interacted
Compound: O=C(O)[C@H](O)COP(=O)(O)O [3PG, 3-phosphoglycerate]

MIDAS protein-metabolite interaction [11]: bind | MIDAS protein-metabolite interaction [12]: bind
Compound: NCCCN [1,3-diaminopropane]

MIDAS protein-metabolite interaction [11]: bind | MIDAS protein-metabolite interaction [12]: bind
Compound: NCCCCCN [cadaverine]

MIDAS protein-metabolite interaction [8]: interacted
Compound: O=C(CO)[C@@H](O)[C@H](O)[C@H](O)[C@H](O)COP(=O)(O)O [sedoheptulose-7-phosphate]

MIDAS protein-metabolite interaction [1]: interacted
Compound: O=C(CO)[C@@H](O)[C@H](O)[C@H](O)COP(=O)(O)O [fructose-6-phosphate]

MIDAS protein-metabolite interaction [12]: most enriched interactors
Compound: N=C(N)NCCC[C@H](N)C(=O)O [arginine]

Compound: CCCCCCCCCCCCCCCCC(C)(C)C(=O)O [DiMeSte, 2,2-dimethyl-stearate, reference compound]
13C-glucose tracing [13, 16]: inhibited | 13C-lactate tracing [14, 16]: inhibited

MIDAS protein-metabolite interaction [9]: interactions | MIDAS protein-metabolite interaction [10]: interactions
Compound: Cc1cc2nc3c(=O)[nH]c(=O)nc-3n(C[C@H](O)[C@H](O)[C@H](O)COP(=O)(O)OP(=O)(O)OC[C@H]3O[C@@H](n4cnc5c(N)ncnc54)[C@H](O)[C@@H]3O)c2cc1C [flavin adenine dinucleotide]

Compound: CCCCCCCCCCCCCCCC(=O)O [Palmitate, palmitate]
labeling of lactate from 13C-glucose ([13]; Ldhb−/− H9c2 cells): decreased | labeling of lactate from 13C-glucose ([13]; WT H9c2 cells): decreased | pyruvate labeling from 13C-lactate ([14]; Ldha−/− H9c2 cells): unaffected | pyruvate labeling from 13C-lactate ([14]; Ldha−/−Ldhb−/− H9c2 cells): unaffected | generation of m+3 pyruvate from 13C-lactate ([14]; Ldhb−/− H9c2 cells): blunted | generation of m+3 pyruvate from 13C-lactate ([14]; WT H9c2 cells): blunted

MIDAS protein-metabolite interaction [9]: interactions | MIDAS protein-metabolite interaction [10]: interactions
Compound: O=C(O)CC(=O)C(=O)O [oxaloacetate]

MIDAS protein-metabolite interaction [11]: bind | MIDAS protein-metabolite interaction [12]: bind
Compound: NCCCCN=C(N)N [agmatine]

MIDAS protein-metabolite interaction [5]: interacted
Compound: N[C@@H](Cc1cc(I)c(O)c(I)c1)C(=O)O [3,5-diiodo-L-tyrosine]

Compound: CCC/C=C/C/C=C/C=C/C=N/NN=O [triacsin C, reference compound]
effect on palmitate-mediated inhibition of lactate labeling ([13]; 13C-glucose tracing in presence of palmitate): prevented | effect on palmitate-mediated inhibition of pyruvate labeling ([14]; 13C-lactate tracing in presence of palmitate): prevented

Kd [15]: 3.87 mM
Compound: O=C(O)/C=C/C(=O)O [fumarate]

MIDAS protein-metabolite interaction [4]: interacted | MIDAS protein-metabolite interaction [2]: interacted
Compound: O=P(O)(O)O[C@@H]1[C@H](O)[C@H](O)[C@@H](OP(=O)(O)O)[C@H](OP(=O)(O)O)[C@H]1O [inositol-1,4,5-trisphosphate]
